Numbered stars: 1 amine (or outer) side, 2 acyl side, 3 side chain; on linkers, the order of the positions; unused ones are H or OH. Bridge positions count the residues as written; N and C are the ends. Square brackets hold non-standard residues; d marks the D form. Peptide text beside a SMILES is read from it. Ala(2-furyl) = N[C@@H](Cc1ccco1)C(=O)O; Orn(iPr) = CC(C)NCCC[C@H](N)C(=O)O; X1 = CCNCCC[C@H](N[*:1])C(=O)[*:2]; Orn = NCCC[C@H](N)C(=O)O; Dab = NCC[C@H](N)C(=O)O

Assay [1] deals with Vasopressin V1a receptor (Homo sapiens, UniProt P37288). As to the kind of experiment: Agonist activity at recombinant human vasopressin V1a receptor expressed in HEK293 cells by luciferase reporter gene assay. The note with it: read-out: EC50. The format is functional, cell-based. On the technique in general: In a reporter assay the amount or activity of a reporter protein is the signal.
Vasopressin V1a receptor (Homo sapiens, UniProt P37288), sequence (P37288 whole entry): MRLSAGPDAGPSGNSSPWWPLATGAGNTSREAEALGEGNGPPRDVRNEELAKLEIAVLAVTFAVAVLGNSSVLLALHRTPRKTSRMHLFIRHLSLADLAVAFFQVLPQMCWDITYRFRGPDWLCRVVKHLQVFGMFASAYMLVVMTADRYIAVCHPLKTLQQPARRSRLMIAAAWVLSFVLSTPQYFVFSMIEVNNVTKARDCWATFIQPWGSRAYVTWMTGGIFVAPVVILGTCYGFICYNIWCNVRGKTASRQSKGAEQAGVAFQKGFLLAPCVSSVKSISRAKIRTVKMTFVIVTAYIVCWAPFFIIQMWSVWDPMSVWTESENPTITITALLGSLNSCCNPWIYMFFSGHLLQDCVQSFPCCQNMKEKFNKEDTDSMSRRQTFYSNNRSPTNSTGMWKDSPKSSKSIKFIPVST

Assay [2] deals with Rattus norvegicus. As to the kind of experiment: Vasoconstriction in Wistar rat assessed as decay in vasopressive duration of action at 1 nmol/kg, iv bolus measured over 10 sec interval. In kind it is functional. The procedure, abridged: (§1)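 Fasted male Wistar rats (206–340 g) under isoflurane, then thiobutabarbital 150 mg/kg ip, ventilated, 37–38 °C, with carotid pressure and jugular dosing. Dibenamine 1.8 mg/rat iv pretreatment. Sequence: iv boluses (0.5 mL/kg) of heparinized vehicle, then two reference doses of 0.1 nmol/kg, then two test doses; one matches the reference diastolic pressure rise. Relative duration = reference decay rate / test decay rate; mean ± SEM.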

Assay [3] addresses Vasopressin V1a/V2 (Homo sapiens) (UniProt P30518+P37288). As to the kind of experiment: Selectivity ratio of EC50 for human vasopressin V2 receptor to EC50 for human vasopressin V1a receptor.
The target in assay [4] is Vasopressin V1a receptor (Rattus norvegicus, UniProt P30560). As to the kind of experiment: Agonist activity at recombinant rat vasopressin V1a receptor expressed in HEK293 cells by luciferase reporter gene assay. The format is functional, cell-based. To be noted: read-out: EC50.
Vasopressin V1a receptor (Rattus norvegicus, UniProt P30560), sequence (P30560 whole entry): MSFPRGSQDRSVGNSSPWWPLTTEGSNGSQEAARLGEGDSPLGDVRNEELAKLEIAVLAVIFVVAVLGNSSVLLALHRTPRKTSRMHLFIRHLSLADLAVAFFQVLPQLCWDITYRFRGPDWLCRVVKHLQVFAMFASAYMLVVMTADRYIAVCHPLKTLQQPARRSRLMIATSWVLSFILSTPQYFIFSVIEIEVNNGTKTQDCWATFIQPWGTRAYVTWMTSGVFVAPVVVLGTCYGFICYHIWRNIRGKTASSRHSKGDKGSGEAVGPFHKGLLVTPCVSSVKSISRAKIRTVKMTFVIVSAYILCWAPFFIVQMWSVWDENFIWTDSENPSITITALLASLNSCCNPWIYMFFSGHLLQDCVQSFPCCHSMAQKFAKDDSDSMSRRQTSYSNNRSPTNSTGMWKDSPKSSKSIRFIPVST
In another assay the target is T1, Vasopressin V1b receptor (Homo sapiens, UniProt P47901).
T1 sequence (P47901 whole entry): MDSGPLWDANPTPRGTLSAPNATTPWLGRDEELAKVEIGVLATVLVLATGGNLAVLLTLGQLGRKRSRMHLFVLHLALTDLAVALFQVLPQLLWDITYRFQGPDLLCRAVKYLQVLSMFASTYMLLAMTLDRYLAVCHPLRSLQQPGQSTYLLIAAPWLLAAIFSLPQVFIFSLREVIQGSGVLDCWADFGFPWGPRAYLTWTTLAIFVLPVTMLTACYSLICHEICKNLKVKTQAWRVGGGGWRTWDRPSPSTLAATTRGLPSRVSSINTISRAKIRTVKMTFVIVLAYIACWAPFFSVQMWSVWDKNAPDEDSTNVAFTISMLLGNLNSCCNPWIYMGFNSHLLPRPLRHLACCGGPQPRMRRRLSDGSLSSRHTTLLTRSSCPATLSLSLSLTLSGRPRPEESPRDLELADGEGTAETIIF
As to the kind of experiment: Agonist activity at recombinant human vasopressin V1b receptor expressed in Flp-In-293 cells by luciferase reporter gene assay. The note with it: read-out: EC50. The format is functional, cell-based. Put shortly:
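Reporter gene assays in HEK293 cells transiently cotransfected with V1a (human or rat) or human V2 receptor vector plus NFAT-luciferase (V1a) or CRE-luciferase (V2) reporter; V1b in Flp-In-293 stably expressing receptor, OT in CHO-K1 stably expressing receptor, both transiently transfected with NFAT-luciferase. Two days post-transfection, peptides added for 5 h at 37 °C, lysis with luciferin, luminescence read.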

For the next assay, the target named is T2, Oxytocin receptor (Homo sapiens, UniProt P30559).
T2 sequence (P30559 whole entry): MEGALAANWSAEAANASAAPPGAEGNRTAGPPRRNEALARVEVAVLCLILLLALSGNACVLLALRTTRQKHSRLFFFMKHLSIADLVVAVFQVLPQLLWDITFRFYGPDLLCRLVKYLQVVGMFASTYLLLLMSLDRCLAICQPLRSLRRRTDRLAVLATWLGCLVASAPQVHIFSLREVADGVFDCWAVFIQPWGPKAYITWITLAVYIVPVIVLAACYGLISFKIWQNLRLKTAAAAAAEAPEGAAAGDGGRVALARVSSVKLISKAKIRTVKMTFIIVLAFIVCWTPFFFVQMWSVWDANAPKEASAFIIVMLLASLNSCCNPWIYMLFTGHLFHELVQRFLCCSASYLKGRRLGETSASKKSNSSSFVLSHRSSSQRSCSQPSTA
As to the kind of experiment: Agonist activity at human OT receptor expressed in CHO-K1 cells by luciferase reporter gene assay. In kind it is functional, cell-based.

The species entered for assay [5] is Homo sapiens. As to the kind of experiment: Selectivity ratio of EC50 for human oxytocin receptor to EC50 for human vasopressin V1a receptor.
For assay [6], the species on record is Homo sapiens. As to the kind of experiment: Selectivity ratio of EC50 for human vasopressin V1b receptor to EC50 for human vasopressin V1a receptor.
In a further assay the target is Vasopressin V2 receptor (Homo sapiens, UniProt P30518). As to the kind of experiment: Agonist activity at recombinant human vasopressin V2 receptor expressed in HEK293 cells by luciferase reporter gene assay. In kind it is functional, cell-based.
Vasopressin V2 receptor, sequence (P30518 whole entry): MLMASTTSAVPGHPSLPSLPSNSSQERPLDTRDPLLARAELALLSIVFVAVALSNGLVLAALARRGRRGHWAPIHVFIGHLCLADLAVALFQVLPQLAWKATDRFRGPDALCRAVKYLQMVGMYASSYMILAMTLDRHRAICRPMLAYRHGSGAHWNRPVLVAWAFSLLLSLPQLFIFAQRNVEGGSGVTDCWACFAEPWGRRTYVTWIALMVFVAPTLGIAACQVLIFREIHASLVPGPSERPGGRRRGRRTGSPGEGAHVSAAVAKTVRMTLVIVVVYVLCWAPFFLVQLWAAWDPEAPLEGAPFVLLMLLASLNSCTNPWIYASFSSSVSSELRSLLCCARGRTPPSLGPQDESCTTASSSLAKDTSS
Assay [7] deals with Rattus norvegicus. As to the kind of experiment: Vasoconstriction in Wistar rat assessed as assessed as decay in vasopressive duration of action at 0.1 nmol/kg, iv bolus measured over 10 sec interval. In kind it is functional.
Assay [8] has as its system Rattus norvegicus. As to the kind of experiment: Vasoconstriction in Wistar rat assessed as assessed as decay in vasopressive duration of action at 6 nmol/kg, iv bolus measured over 10 sec interval. In kind it is functional. Put shortly: as §1

Vasopressin V1a/V2 (Homo sapiens), sequence (P30518 whole entry, looked up): as the sequence (P30518 whole entry) above
Vasopressin V1a/V2 (Homo sapiens), sequence (P37288 whole entry, looked up): as the sequence (P37288 whole entry) above

With `CC[C@H](C)[C@@H]1NC(=O)[C@H](Cc2ccco2)NC(=O)[C@@H](N)CSSC[C@@H](C(=O)N2CCC[C@H]2C(=O)N[C@@H](CCCNC(C)C)C(=O)NCC(N)=O)NC(=O)[C@H](CC(N)=O)NC(=O)[C@H](CCC(N)=O)NC1=O` (H-C[Ala(2-furyl)]IQNCP[Orn(iPr)]G-NH2; disulfide 1-6), the EC50 on Vasopressin V1a receptor [1] was 2.6 nM; on Vasopressin V1a receptor [4], 0.62 nM; at Vasopressin V1b receptor, 570 nM; at Oxytocin receptor (read-out: EC50), 260 nM; on Vasopressin V2 receptor (read-out: EC50) it was 950 nM. The Time in the assay with Rattus norvegicus [2] was 1.5 unitless ratio. Moreover, the values for the Ratio EC50 (in [3]; in the assay listed under Homo sapiens [5]; in the assay listed under Homo sapiens [6]) were 360, 100 and 210, respectively.

For the compound `CC[C@H](C)[C@@H]1NC(=O)[C@H](Cc2ccccc2)NC(=O)[C@@H](N)CSSC[C@@H](C(=O)N2CCC[C@H]2C(=O)N[C@@H](CCCN)C(=O)NCC(N)=O)NC(=O)[C@H](CC(N)=O)NC(=O)[C@H](CC(=O)N(C)C)NC1=O` (H-CFID(NMe2)NCP[Orn]G-NH2; disulfide 1-6), the EC50 on Vasopressin V1a receptor [1] is 1.7 nM; on Vasopressin V1a receptor [4], 1 nM; on Vasopressin V1b receptor, 62 nM; at Oxytocin receptor (cho-k1, read-out: EC50) it was over 10000 nM; on Oxytocin receptor (read-out: pEC50 (converted)), over 10000 nM; at Vasopressin V2 receptor (hek293, read-out: EC50) it was over 10000 nM. Further, the EC50 on Vasopressin V2 receptor (read-out: pEC50 (converted)) is over 10000 nM. Besides, the Time in the assay with Rattus norvegicus [2] turned out to be 1.6 unitless ratio. The Ratio EC50 is over 5800 in assay [3], over 5800 in the assay listed under Homo sapiens [5] and 36 in the assay filed under Homo sapiens [6].

As for `NCCC[C@H](NC(=O)[C@@H]1CCCN1C(=O)[C@@H]1CSSC[C@H](N)C(=O)N[C@@H](Cc2ccc(O)cc2)C(=O)N[C@@H](Cc2ccccc2)C(=O)N[C@@H](CCC(N)=O)C(=O)N[C@@H](CC(N)=O)C(=O)N1)C(=O)NCC(N)=O` [ORNIPRESSIN], in the assay on Rattus norvegicus [7], the Time is 1.1 unitless ratio. The results for the EC50 on Vasopressin V1b receptor and at Oxytocin receptor (read-out: EC50) were 7.5 nM and 71 nM, respectively.

Consider `CCNCCC[C@H](NC(=O)[C@@H]1CCCN1C(=O)[C@@H]1CSSC[C@H](N)C(=O)N[C@@H](Cc2ccccc2)C(=O)N[C@@H]([C@@H](C)CC)C(=O)N[C@@H](CC(N)=O)C(=O)N[C@@H](CC(N)=O)C(=O)N1)C(=O)NCC(N)=O` (H-CFINNCP[X1]G-NH2; disulfide 1-6), for which the EC50 on Vasopressin V1a receptor [1] is 0.99 nM; at Vasopressin V1a receptor [4], 8 nM; on Vasopressin V1b receptor it was 120 nM; on Oxytocin receptor (cho-k1, read-out: EC50), over 10000 nM; at Oxytocin receptor (read-out: pEC50 (converted)), over 10000 nM; on Vasopressin V2 receptor (hek293, read-out: EC50), over 10000 nM. At Vasopressin V2 receptor (read-out: pEC50 (converted)), the EC50 is over 10000 nM. Moreover, the values for the Ratio EC50 (in [3]; in the assay filed under Homo sapiens [5]; in the assay listed under Homo sapiens [6]) were over 10000, over 10000 and 120, respectively. The Time in the assay with Rattus norvegicus [8] was 2.4 unitless ratio.

For `N=C(N)NCCC[C@H](NC(=O)[C@@H]1CCCN1C(=O)[C@@H]1CSSC[C@H](N)C(=O)N[C@@H](Cc2ccc(O)cc2)C(=O)N[C@@H](Cc2ccccc2)C(=O)N[C@@H](CCC(N)=O)C(=O)N[C@@H](CC(N)=O)C(=O)N1)C(=O)NCC(N)=O` [VASOPRESSIN], the Time with Rattus norvegicus [7] worked out at 1 unitless ratio.

Regarding `CC[C@H](C)[C@@H]1NC(=O)[C@H](Cc2ccccc2)NC(=O)[C@@H](N)CSSC[C@@H](C(=O)N2CCC[C@H]2C(=O)N[C@@H](CCN)C(=O)NCC(N)=O)NC(=O)[C@H](CC(N)=O)NC(=O)[C@H](CC(N)=O)NC1=O` (H-CFINNCP[Dab]G-NH2; disulfide 1-6), the EC50 on Vasopressin V1a receptor [1] is 2.9 nM; on Vasopressin V1a receptor [4], 2 nM; on Vasopressin V1b receptor, 37 nM; on Oxytocin receptor (cho-k1, read-out: EC50) it was over 10000 nM; at Oxytocin receptor (read-out: pEC50 (converted)) it was over 10000 nM; on Vasopressin V2 receptor (hek293, read-out: EC50) it was over 10000 nM. The EC50 on Vasopressin V2 receptor (read-out: pEC50 (converted)) is over 10000 nM. The Ratio EC50 in assay [3] was over 3400; in the assay filed under Homo sapiens [5], over 3400; in the assay listed under Homo sapiens [6] it was 12. Further, the Time in the assay with Rattus norvegicus [8] stood at 2 unitless ratio.

The record behind these values is ChEMBL document CHEMBL1817572, “New, potent, selective, and short-acting peptidic V1a receptor agonists” (J Med Chem, 2011).
